Test [1] relates to Mus musculus. The experiment in a line: Antipsychotic activity in albino lyka mouse assessed as reversal of apomorphine-induced stereotypy at 5 to 10 mg/kg, ip administered 10 mins prior to apomorphine challenge measured 10 to 30 mins post challenge. Type of test: functional, organism-based. The method in brief: (§1)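 Mice (same animals as the climbing test) dosed ip with test agent, saline vehicle or clozapine; apomorphine 2.5 mg/kg given 10 min later. Each mouse was placed in an inverted 500 ml beaker for 60 s at 10, 15, 20, 25 and 30 min post-apomorphine. Scored 1 (rearing, sniffing, grooming) or 2 (licking, biting). Three doses per compound, chosen by initial titration.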

The subject of test [2] is Mus musculus. Kind of test: Antipsychotic activity in ip dosed albino lyka mouse assessed as reversal of apomorphine-induced mesh climbing response administered 10 mins prior to apomorphine challenge measured 10 to 30 mins post challenge. Type of test: functional. The method in brief:
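Test agent, saline or clozapine given ip; apomorphine 2.5 mg/kg ip 10 min later. Mice were placed in a mesh cage for 60 s at 10, 15, 20, 25 and 30 min post-apomorphine, with a naive baseline recorded first. Climbing scored 1 (one to three paws on mesh) or 2 (all four paws). Mean score per group.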

Test [3] deals with Mus musculus. Kind of test: Antipsychotic activity in albino lyka mouse assessed as reversal of apomorphine-induced stereotypy at 2.5 to 7.5 mg/kg, ip administered 10 mins prior to apomorphine challenge measured 10 to 30 mins post challenge. The test is classed as functional, organism-based. In outline:
as §1

The subject of test [4] is Mus musculus. Kind of test: Antipsychotic activity in albino lyka mouse assessed as reversal of apomorphine-induced stereotypy at 2 to 7.5 mg/kg, ip administered 10 mins prior to apomorphine challenge measured 10 to 30 mins post challenge. Type of test: functional, organism-based. In outline: as §1
Test [5] has as its system Mus musculus. Kind of test: Antipsychotic activity in albino lyka mouse assessed as reversal of apomorphine-induced stereotypy at 2.5 to 5 mg/kg, ip administered 10 mins prior to apomorphine challenge measured 10 to 30 mins post challenge. Type of test: functional, organism-based. The method in brief:
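Mice given test compound, vehicle or clozapine i.p., then apomorphine 2.5 mg/kg i.p. 10 min later. Each mouse placed in an inverted 500 ml beaker for 60 s at 10, 15, 20, 25 and 30 min after apomorphine. Scored 1 (rearing, sniffing, grooming) or 2 (licking, biting), reported as mean score. Same mice as mesh-climbing test. Three dose levels, chosen by initial titration.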

Molecules are shown by their SMILES. Active and inactive are the calls of the source. No cut-off for these calls is given here.

For `Clc1ccccc1NCCCOc1ccccc1-c1cc2ccccc2[nH]1`, in the test with Mus musculus [1], the result was inactive. In the test on Mus musculus [2], the 50% effective dose (ED50) was 6.23 mg/kg.
With `COc1ccccc1NCCCOc1ccc(-c2cc3ccccc3[nH]2)cc1`, in the test with Mus musculus [3], the result was Active. In the test on Mus musculus [2], the ED50 was determined as 1.7 mg/kg.
Consider `Clc1ccc(NCCCOc2ccccc2-c2cc3ccccc3[nH]2)cc1`, for which the result in the test with Mus musculus [1] was inactive. Besides, the ED50 in the test on Mus musculus [2] stood at 7.23 mg/kg.
`Clc1ccc(NCCCOc2ccc(-c3cc4ccccc4[nH]3)cc2)cc1`: the outcome with Mus musculus [4] was inactive. In addition, in the test on Mus musculus [2], the ED50 was 1.8 mg/kg.
For `COc1ccc(NCCCOc2ccc(-c3cc4ccccc4[nH]3)cc2)cc1`, the outcome in the test with Mus musculus [3] was Active. Further, the ED50 in the test with Mus musculus [2] stood at 1.9 mg/kg.
For the molecule `Clc1ccccc1NCCCOc1ccc(-c2cc3ccccc3[nH]2)cc1`, the result in the test with Mus musculus [4] was inactive. For the same molecule, the ED50 in the test with Mus musculus [2] stood at 1.6 mg/kg.
Take `CN1CCN(C2=Nc3cc(Cl)ccc3Nc3ccccc32)CC1` [CLOZAPINE]: in the test with Mus musculus [2], the ED50 stood at 3.07 mg/kg. In the test with Mus musculus [5], the outcome was inactive.

A word on the ED50: it is the dose that gives a 50% effect, or the effect in half of the subjects.

(Values after ChEMBL document CHEMBL3112513, “Synthesis, docking and pharmacological evaluation of novel indole based potential atypical antipsychotics” (2014).)
